ChEMBL document CHEMBL1132483, “Fused bicyclic Gly-Asp beta-turn mimics with specific affinity for GPIIb-IIIa” (J Med Chem, 1999)
Values belong to the molecule of their own block, whether it stands above or below them.

Tests used:
[1] = organism: Homo sapiens; test: Concentration required to reduce ADP-induced platelet aggregation in platelet rich plasma by 50%; assay type: functional
Summary of the method: (§1)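 Human platelet-rich plasma was incubated for 1 min with varying test concentrations or vehicle, then aggregation was triggered with ADP. The response was followed turbidimetrically. IC50 is the concentration cutting the aggregation response by 50%, averaged from at least two determinations, with average error ±16%.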

[2] = target: Integrin alpha-IIb/beta-3 (Homo sapiens, UniProt P05106+P08514); test: Inhibition of fibrinogen binding to purified human alpha IIb beta-3 integrin (GP IIb-IIIa); assay type: protein-complex assay
Sequence of Integrin alpha-IIb/beta-3 (P05106 27-788 limits assumed): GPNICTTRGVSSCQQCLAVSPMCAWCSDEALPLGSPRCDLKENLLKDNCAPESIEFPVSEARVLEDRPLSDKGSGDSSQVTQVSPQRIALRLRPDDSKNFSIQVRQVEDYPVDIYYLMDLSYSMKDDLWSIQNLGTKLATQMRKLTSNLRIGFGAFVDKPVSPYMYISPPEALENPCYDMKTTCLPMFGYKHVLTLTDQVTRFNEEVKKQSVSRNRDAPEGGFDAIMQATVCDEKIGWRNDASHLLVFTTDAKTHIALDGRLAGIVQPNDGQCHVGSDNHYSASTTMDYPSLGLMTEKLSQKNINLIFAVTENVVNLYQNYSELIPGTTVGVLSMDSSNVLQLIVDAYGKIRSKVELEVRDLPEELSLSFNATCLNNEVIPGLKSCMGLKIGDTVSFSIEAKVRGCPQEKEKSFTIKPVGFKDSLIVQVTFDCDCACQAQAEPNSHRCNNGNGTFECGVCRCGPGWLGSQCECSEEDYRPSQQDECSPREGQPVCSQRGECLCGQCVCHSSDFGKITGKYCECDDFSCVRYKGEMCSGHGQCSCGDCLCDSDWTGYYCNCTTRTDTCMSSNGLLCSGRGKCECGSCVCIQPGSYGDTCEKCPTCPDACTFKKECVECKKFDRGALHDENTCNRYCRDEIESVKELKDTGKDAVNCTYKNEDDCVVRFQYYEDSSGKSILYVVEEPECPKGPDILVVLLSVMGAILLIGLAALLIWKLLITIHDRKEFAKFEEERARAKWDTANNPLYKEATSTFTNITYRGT
Sequence of Integrin alpha-IIb/beta-3 (P08514 32-887 limits assumed): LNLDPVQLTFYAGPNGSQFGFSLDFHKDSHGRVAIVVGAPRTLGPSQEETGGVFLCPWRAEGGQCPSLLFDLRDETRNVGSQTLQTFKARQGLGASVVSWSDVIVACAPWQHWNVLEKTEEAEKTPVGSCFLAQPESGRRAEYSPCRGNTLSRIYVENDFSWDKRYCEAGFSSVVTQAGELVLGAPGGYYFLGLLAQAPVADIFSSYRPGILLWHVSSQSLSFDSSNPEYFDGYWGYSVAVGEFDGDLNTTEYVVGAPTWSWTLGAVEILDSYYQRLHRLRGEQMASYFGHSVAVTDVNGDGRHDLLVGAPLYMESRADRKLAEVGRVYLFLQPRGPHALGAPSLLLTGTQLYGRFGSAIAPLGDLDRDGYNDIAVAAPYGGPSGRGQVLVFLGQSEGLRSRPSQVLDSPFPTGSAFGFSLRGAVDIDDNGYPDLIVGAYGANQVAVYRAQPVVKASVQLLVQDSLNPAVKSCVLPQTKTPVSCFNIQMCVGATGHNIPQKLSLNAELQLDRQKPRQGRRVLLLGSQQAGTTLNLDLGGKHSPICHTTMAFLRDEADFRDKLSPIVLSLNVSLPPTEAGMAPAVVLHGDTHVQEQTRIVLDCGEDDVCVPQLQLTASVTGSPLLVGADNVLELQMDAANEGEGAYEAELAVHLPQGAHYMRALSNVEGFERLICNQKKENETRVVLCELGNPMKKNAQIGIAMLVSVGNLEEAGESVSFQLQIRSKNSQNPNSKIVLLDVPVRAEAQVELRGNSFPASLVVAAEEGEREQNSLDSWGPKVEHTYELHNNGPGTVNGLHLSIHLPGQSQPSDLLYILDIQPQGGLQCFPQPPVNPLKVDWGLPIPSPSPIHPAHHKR
Sequence of Integrin alpha-IIb/beta-3 (P08514 891-1039 limits assumed): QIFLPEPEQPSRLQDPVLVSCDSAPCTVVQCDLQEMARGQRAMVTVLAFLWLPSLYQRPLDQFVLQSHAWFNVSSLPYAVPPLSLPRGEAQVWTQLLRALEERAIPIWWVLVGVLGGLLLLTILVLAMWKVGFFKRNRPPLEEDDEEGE

[3] = Cmax(ng /mL)values after oral administration of 10 mg/kg in guinea pig.; assay type: ADME, organism-based, Cavia porcellus; design: dose 10 mg/kg, route oral; conditions: in vivo
Summary of the method: (§2)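 Guinea pigs were fasted overnight and given a single 10 mg/kg oral gavage dose, formulated at 3 mg/mL in 50% poly(ethylene glycol) 300. Blood was drawn under isoflurane anesthesia into 3.8% trisodium citrate (9:1). Plasma was assayed by HPLC. AUC covers the 0-5 h time course, and Cmax is the peak plasma level.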

[4] = AUC(ng h/mL)values after oral administration of 10 mg/kg in guinea pig.; assay type: ADME, organism-based, Cavia porcellus; design: dose 10 mg/kg, route oral; conditions: plasma; summary of the method: as §2
[5] = organism: Homo sapiens; test: Concentration required to reduce ADP-induced platelet aggregation in platelet rich plasma by 50%.; assay type: functional; summary of the method: as §1
[6] = AUC(ng h/mL)values after oral administration of 10 mg/kg in rat.; assay type: ADME, organism-based; design: dose 10 mg/kg, route oral; conditions: plasma
Summary of the method: (§3)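 Rats were fasted overnight and dosed once by oral gavage at 10 mg/kg, in vehicle of 50% poly(ethylene glycol) 300 at 3 mg/mL. Blood was collected under isoflurane into 3.8% trisodium citrate (9:1), and plasma was prepared for HPLC analysis. AUC refers to the sampled time course.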

[7] = Cmax(ng /mL)values after oral administration of 10 mg/kg in rat.; assay type: ADME, organism-based; design: dose 10 mg/kg, route oral; conditions: in vivo; summary of the method: as §3
[8] = Cmax (ng /mL) value after oral administration of 10 mg/kg in guinea pig.; assay type: ADME, organism-based, Cavia porcellus; design: dose 10 mg/kg, route oral; conditions: in vivo; summary of the method: as §2
[9] = AUC (ng h/mL) value after oral administration of 10 mg/kg in guinea pig.; assay type: ADME, organism-based, Cavia porcellus; design: dose 10 mg/kg, route oral; conditions: plasma; summary of the method: as §2

IC50 [1]: 0.067 µg/mL | Cmax [3]: 252 ng/mL | AUC [4]: 903 ng·h/mL | IC50 [5]: 190 nM
SMILES: N=C(N)c1ccc(C(=O)Nc2ccc3c(c2)CCC(CC(=O)O)C3)cc1 (stereo unspecified)

IC50 [2]: 2 nM | IC50 [1]: 190 nM | IC50 [5]: 0.027 µg/mL
SMILES: N=C(N)c1ccc(C(=O)Nc2ccc3c(c2)CCC(CC(=O)O)O3)cc1 (stereo unspecified)

IC50 [1]: 0.032 µg/mL | Cmax [3]: 126 ng/mL | AUC [4]: 400 ng·h/mL | IC50 [5]: 90 nM
SMILES: N=C(N)c1ccc(C(=O)Nc2ccc3c(c2)CCN(CC(=O)O)C3=O)cc1

IC50 [2]: 1200 nM
SMILES: N=C(N)c1ccc(COc2ccc3c(c2)CN(CC(=O)O)C3=O)cc1

IC50 [2]: 5800 nM
SMILES: N=C(N)c1ccc(COc2ccc3c(c2)CC(=O)N(CC(=O)O)C3)cc1

IC50 [1]: 170 nM | IC50 [5]: 0.06 µg/mL
SMILES: N=C(N)c1ccc(C(=O)Nc2ccc3c(c2)CCN(CC(=O)O)C3)cc1

Cmax [8]: 469 ng/mL | AUC [9]: 1580 ng·h/mL
SMILES: CCOC(=O)Cc1cc2ccc(NC(=O)c3ccc(C(=N)N)cc3)cc2cn1

Further lines, the molecule ahead of its results:

SMILES: N=C(N)c1ccc(COc2ccc3c(c2)CCN(CC(=O)O)C3)cc1
IC50 [1]: 330 nM

SMILES: N=C(N)c1ccc(COc2ccc3c(c2)CCC(CC(=O)O)O3)cc1 (stereo unspecified)
IC50 [2]: 39 nM | IC50 [1]: 2500 nM

SMILES: N=C(N)c1ccc(COc2ccc(C(=O)NCC(=O)O)cc2)cc1
IC50 [2]: 5000 nM

SMILES: CCOC(=O)CC1CCc2cc(NC(=O)c3ccc(C(=N)N)cc3)ccc2C1 (stereo unspecified)
AUC [6]: 15900 ng·h/mL | Cmax [3]: 1170 ng/mL | AUC [4]: 3700 ng·h/mL | Cmax [7]: 5060 ng/mL

SMILES: CCOC(=O)CC1CCc2cc(NC(=O)c3ccc(C(=N)N)cc3)ccc2C1=O (stereo unspecified)
AUC [6]: 11200 ng·h/mL | Cmax [3]: 1150 ng/mL | AUC [4]: 3990 ng·h/mL | Cmax [7]: 3630 ng/mL

SMILES: CCOC(=O)CC1CCc2cc(NC(=O)c3ccc(C(=N)N)cc3)ccc2O1 (stereo unspecified)
AUC [6]: 14800 ng·h/mL | Cmax [7]: 4850 ng/mL

SMILES: N=C(N)c1ccc(COc2ccc3c(c2)CCC(CC(=O)O)C3=O)cc1 (stereo unspecified)
IC50 [2]: 27 nM | IC50 [1]: 450 nM

SMILES: N=C(N)c1ccc(COc2ccc3c(c2)CCC(CC(=O)O)C3)cc1 (stereo unspecified)
IC50 [2]: 260 nM | IC50 [1]: 33000 nM

SMILES: CCOC(=O)Cn1ccc2cc(NC(=O)c3ccc(C(=N)N)cc3)ccc2c1=O
Cmax [8]: 177 ng/mL | AUC [9]: 543 ng·h/mL

SMILES: N=C(N)c1ccc(COc2ccc3c(c2)CCCN(CC(=O)O)C3=O)cc1
IC50 [2]: 600 nM

SMILES: N=C(N)c1ccc(COc2ccc3c(=O)n(CC(=O)O)ccc3c2)cc1
IC50 [2]: 4200 nM

SMILES: N=C(N)c1ccc(C(=O)Nc2ccc3c(c2)CCC(CC(=O)O)C3=O)cc1 (stereo unspecified)
IC50 [1]: 60 nM | IC50 [5]: 0.02 µg/mL
